Assay results taken from ChEMBL document CHEMBL5058577, “EUbOPEN Chemogenomics Library 2 (Multiplex)” (2022).

System: U2OS
Experiment: Multiplex assay against U2OS
Format: toxicity, cell-based
Conditions: human
Outline: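 Cells stained live at seeding with Hoechst33342, BioTracker Green Microtubule Cytoskeleton Dye, MitoTracker Red and Annexin V Alexa Fluor 680 were imaged on a CQ1 microscope at 37°C and 5% CO2 after compound addition. Their classification by CellPathfinder machine-learning gating ran from Hoechst high-intensity objects versus normal cells, to healthy, pyknosed or fragmented nuclei among normal cells, to mitotic or apoptotic among pyknosed cells. Tubulin, mitochondrial-mass and membrane-permeability phenotypes are per cents of healthy-nucleus cells.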

[1] = 12 h, 1 µM, compound concentration 1 uM, replicate 1
[2] = 12 h, 1 µM, compound concentration 1 uM, replicate 2
[3] = 12 h, 10 µM, compound concentration 10 uM, replicate 1
[4] = 12 h, 10 µM, compound concentration 10 uM, replicate 2
[5] = 24 h, 1 µM, compound concentration 1 uM, replicate 1
[6] = 24 h, 1 µM, compound concentration 1 uM, replicate 2
[7] = 24 h, 10 µM, compound concentration 10 uM, replicate 1
[8] = 24 h, 10 µM, compound concentration 10 uM, replicate 2
[9] = 48 h, 1 µM, compound concentration 1 uM, replicate 1
[10] = 48 h, 1 µM, compound concentration 1 uM, replicate 2
[11] = 48 h, 10 µM, compound concentration 10 uM, replicate 1
[12] = 48 h, 10 µM, compound concentration 10 uM, replicate 2

## COc1ccccc1N1CCN(C[C@@H](C(=O)NC(C)(C)C)c2ccccc2)CC1.Cl.Cl
[1]
  Population Apoptotic (%): 73%
  Population Fragmented Nuclei (%): 29%
  Population Healthy Nuclei (%): 65%
  Population Hoechst High Intensity Objects (%): 2%
  Population Membrane Permeable-Phenotype (%): 5%
  Population Mitochondria Different-Phenotype (%): 3%
  Population Mitotic Cells (%): 26%
  Population Normal (%): 97%
  Population Pyknosed Nuclei (%): 5%
  Population Tubulin-Different-Phenotype (%): 1%
  Total Cell Count: 281
[2]
  Population Apoptotic (%): 66%
  Population Fragmented Nuclei (%): 14%
  Population Healthy Nuclei (%): 80%
  Population Hoechst High Intensity Objects (%): 1%
  Population Membrane Permeable-Phenotype (%): 7%
  Population Mitochondria Different-Phenotype (%): 2%
  Population Mitotic Cells (%): 33%
  Population Normal (%): 98%
  Population Tubulin-Different-Phenotype (%): 3%
  Total Cell Count: 114
[3]
  Population Apoptotic (%): 46%
  Population Fragmented Nuclei (%): 35%
  Population Healthy Nuclei (%): 49%
  Population Hoechst High Intensity Objects (%): 3%
  Population Membrane Permeable-Phenotype (%): 41%
  Population Mitochondria Different-Phenotype (%): 41%
  Population Mitotic Cells (%): 53%
  Population Normal (%): 96%
  Population Pyknosed Nuclei (%): 14%
  Population Tubulin-Different-Phenotype (%): 41%
  Total Cell Count: 226
[4]
  Population Apoptotic (%): 50%
  Population Fragmented Nuclei (%): 17%
  Population Healthy Nuclei (%): 66%
  Population Hoechst High Intensity Objects (%): 0%
  Population Membrane Permeable-Phenotype (%): 49%
  Population Mitochondria Different-Phenotype (%): 56%
  Population Mitotic Cells (%): 50%
  Population Normal (%): 99%
  Population Pyknosed Nuclei (%): 15%
  Population Tubulin-Different-Phenotype (%): 64%
  Total Cell Count: 102
[5]
  Population Apoptotic (%): 68%
  Population Fragmented Nuclei (%): 29%
  Population Healthy Nuclei (%): 62%
  Population Hoechst High Intensity Objects (%): 3%
  Population Membrane Permeable-Phenotype (%): 7%
  Population Mitochondria Different-Phenotype (%): 1%
  Population Mitotic Cells (%): 32%
  Population Normal (%): 96%
  Population Pyknosed Nuclei (%): 8%
  Population Tubulin-Different-Phenotype (%): 3%
  Total Cell Count: 320
[6]
  Population Apoptotic (%): 80%
  Population Fragmented Nuclei (%): 16%
  Population Healthy Nuclei (%): 75%
  Population Membrane Permeable-Phenotype (%): 5%
  Population Mitochondria Different-Phenotype (%): 6%
  Population Mitotic Cells (%): 20%
  Population Tubulin-Different-Phenotype (%): 2%
  Total Cell Count: 129
[7]
  Population Apoptotic (%): 61%
  Population Fragmented Nuclei (%): 38%
  Population Healthy Nuclei (%): 42%
  Population Hoechst High Intensity Objects (%): 5%
  Population Membrane Permeable-Phenotype (%): 20%
  Population Mitochondria Different-Phenotype (%): 33%
  Population Mitotic Cells (%): 38%
  Population Normal (%): 94%
  Population Pyknosed Nuclei (%): 18%
  Population Tubulin-Different-Phenotype (%): 25%
  Total Cell Count: 235
[8]
  Population Apoptotic (%): 70%
  Population Fragmented Nuclei (%): 20%
  Population Healthy Nuclei (%): 63%
  Population Membrane Permeable-Phenotype (%): 39%
  Population Mitochondria Different-Phenotype (%): 61%
  Population Mitotic Cells (%): 29%
  Population Pyknosed Nuclei (%): 15%
  Population Tubulin-Different-Phenotype (%): 52%
  Total Cell Count: 113
[9]
  Population Apoptotic (%): 78%
  Population Fragmented Nuclei (%): 21%
  Population Healthy Nuclei (%): 66%
  Population Hoechst High Intensity Objects (%): 2%
  Population Membrane Permeable-Phenotype (%): 5%
  Population Mitochondria Different-Phenotype (%): 1%
  Population Mitotic Cells (%): 22%
  Population Normal (%): 97%
  Population Pyknosed Nuclei (%): 11%
  Population Tubulin-Different-Phenotype (%): 1%
  Total Cell Count: 452
[10]
  Population Apoptotic (%): 83%
  Population Fragmented Nuclei (%): 16%
  Population Healthy Nuclei (%): 72%
  Population Hoechst High Intensity Objects (%): 4%
  Population Membrane Permeable-Phenotype (%): 7%
  Population Mitochondria Different-Phenotype (%): 2%
  Population Mitotic Cells (%): 16%
  Population Normal (%): 95%
  Population Tubulin-Different-Phenotype (%): 4%
  Total Cell Count: 162
[11]
  Population Apoptotic (%): 58%
  Population Fragmented Nuclei (%): 33%
  Population Healthy Nuclei (%): 44%
  Population Hoechst High Intensity Objects (%): 4%
  Population Membrane Permeable-Phenotype (%): 28%
  Population Mitochondria Different-Phenotype (%): 30%
  Population Mitotic Cells (%): 41%
  Population Normal (%): 95%
  Population Pyknosed Nuclei (%): 21%
  Population Tubulin-Different-Phenotype (%): 21%
  Total Cell Count: 271
[12]
  Population Apoptotic (%): 96%
  Population Fragmented Nuclei (%): 18%
  Population Healthy Nuclei (%): 58%
  Population Hoechst High Intensity Objects (%): 8%
  Population Membrane Permeable-Phenotype (%): 43%
  Population Mitochondria Different-Phenotype (%): 29%
  Population Mitotic Cells (%): 4%
  Population Normal (%): 91%
  Population Pyknosed Nuclei (%): 22%
  Population Tubulin-Different-Phenotype (%): 35%
  Total Cell Count: 121
